Experimental data: ChEMBL document CHEMBL1806371, “Selenocyanates and diselenides: a new class of potent antileishmanial agents” (Eur J Med Chem, 2011)
Calls of active or inactive are those of the source. The rule behind the calls is not given here.

Legend:
Leishmania infantum [1] = experiment: Antileishmanial activity against Leishmania infantum MCAN/ES/89/IPZ229/1/89 amastigotes after 24 hrs by microscopy; assay type: functional, organism-based; details: MCAN/ES/89/IPZ229/1/89, 24 h
Summary of the method: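 Axenic L. infantum amastigotes (M199, 10% FCS, pH 5.4, 37 °C) treated in log phase at 1×10^6 parasites/mL for 24 h. Living cells counted by flow cytometry with propidium iodide exclusion, with microscopic observation by phase contrast or fluorescence. At least three independent experiments.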

Leishmania infantum [2] = experiment: Antileishmanial activity against Leishmania infantum MCAN/ES/89/IPZ229/1/89 promastigotes assessed as growth inhibition at 25 uM after 24 hrs; assay type: functional
Summary of the method: (§1)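 Log-phase L. infantum promastigotes (RPMI-1640, 10% FCS, 25 mM HEPES, pH 7.2, 26 °C) treated at 2×10^6 parasites/mL for 24 h. Screening used 25, 12.5 and 6.25 μM to give percent growth inhibition. Living cells measured by flow cytometry with propidium iodide exclusion. At least three independent experiments.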

[3] = Selectivity ratio, ratio of IC50 for human THP1 cells to IC50 for Leishmania infantum MCAN/ES/89/IPZ229/1/89 amastigotes; assay type: ADME, cell-based; details: THP-1 cells, read-out: Ratio IC50
Summary of the method: (§2)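 Selectivity index is IC50 against Jurkat or THP-1 cells divided by IC50 against L. infantum amastigotes. Host cells were treated in log phase at 4×10^5 cells/mL for 24 h at 37 °C, 5% CO2, at 0.08, 0.4, 2.0, 10.0 and 50.0 μM. Viability was measured by flow cytometry with propidium iodide exclusion.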

Leishmania infantum [4] = experiment: Antileishmanial activity against Leishmania infantum MCAN/ES/89/IPZ229/1/89 promastigotes after 24 hrs […]; assay type: functional, organism-based; details: MCAN/ES/89/IPZ229/1/89, 24 h; summary of the method: as §1
[5] = Selectivity ratio, ratio of IC50 for human Jurkat cells to IC50 for Leishmania infantum MCAN/ES/89/IPZ229/1/89 amastigotes; assay type: ADME, cell-based; details: read-out: Ratio IC50; summary of the method: as §2
Leishmania infantum [6] = experiment: Antileishmanial activity against Leishmania infantum MCAN/ES/89/IPZ229/1/89 promastigotes assessed as growth inhibition at 6.25 uM after 24 hrs; assay type: functional; summary of the method: as §1
Jurkat = experiment: Cytotoxicity against human Jurkat cells assessed as live cells in neubauer chamber after 24 hrs by trypan blue assay; assay type: cell-based
THP-1 = experiment: Cytotoxicity against human THP1 cells assessed as live cells in neubauer chamber after 24 hrs by trypan blue assay; assay type: cell-based; details: THP-1, 24 h
Leishmania infantum [7] = experiment: Antileishmanial activity against Leishmania infantum MCAN/ES/89/IPZ229/1/89 promastigotes assessed as growth inhibition at 12.5 uM after 24 hrs; assay type: functional; summary of the method: as §1
[8] = Human intestinal absorption in human; assay type: ADME, organism-based; details: read-out: HIA
Summary of the method: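 Values are computed, not measured. Human intestinal absorption (%) and Caco-2 permeability (nm/s) were predicted in silico with the PreADMET program.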

Leishmania infantum [9] = experiment: Ratio of edelfosine IC50 to compound IC50 for Leishmania infantum MCAN/ES/89/IPZ229/1/89 amastigotes; assay type: functional
Leishmania infantum [10] = experiment: Antileishmanial activity against Leishmania infantum MCAN/ES/89/IPZ229/1/89 amastigotes expressing GFP infected in human THP1 cells assessed as parasite infected cells after 48 hrs by flow cytometry (reference value: 35%); assay type: functional, THP-1
Leishmania infantum [11] = experiment: Ratio of miltefosine IC50 to compound IC50 for Leishmania infantum MCAN/ES/89/IPZ229/1/89 amastigotes; assay type: functional
[12] = Permeability across human Caco2 cells; assay type: ADME, cell-based; details: Caco-2, read-out: permeability

Row | SMILES | IC50 (Leishmania infantum [1]) | GI (Leishmania infantum [2]) | selectivity ratio [3] | IC50 (Leishmania infantum [4]) | selectivity ratio [5] | GI (Leishmania infantum [6]) | IC50 (Jurkat) | IC50 (THP-1) | GI (Leishmania infantum [7]) | Fa [8] | Ratio IC50 (Leishmania infantum [9]) | Activity (Leishmania infantum [10]) | Ratio IC50 (Leishmania infantum [11]) | Papp [12] | growth inhibition (GI) (Leishmania infantum [2]) | growth inhibition (GI) (Leishmania infantum [6]) | growth inhibition (GI) (Leishmania infantum [7])
1 | N#C[Se]CCc1ccc([N+](=O)[O-])cc1 | 3.8 µM | 88.9% | 5 | 11.9 µM | 1 | 46.6% | 2.4 µM | 17.2 µM | 81.8% |  |  |  |  |  |  |  | 
2 | O=[N+]([O-])c1ccc(C[Se][Se]Cc2ccc([N+](=O)[O-])cc2)cc1 | 0.38 µM | 98.7% | 77 |  | 71 | 81.8% | 26.8 µM | 18.8 µM | 96.3% | 98.3% | 2.2 | 17% | 7.5 | 2.01 ×10⁻⁶ cm/s |  |  | 
3 | N#C[Se]Cc1ccc(C(F)(F)F)cc1 | 2.14 µM | 98.8% | 9 | 11.3 µM | 3 | 79.4% | 7.31 µM | 19.8 µM | 97.2% |  |  |  |  |  |  |  | 
4 | CC(=O)Nc1ccc([Se]C#N)cc1C(=O)O |  |  |  |  |  |  |  |  |  |  |  |  |  |  | inactive |  | 
5 | FC(F)(F)c1ccc(C[Se][Se]Cc2ccc(C(F)(F)F)cc2)cc1 |  | 12.2% |  |  |  | 11% |  |  | 6% |  |  |  |  |  |  |  | 
6 | N#C[Se]Cc1ccccc1C#N | 3.16 µM | 90.2% | 5 | 7.75 µM | 5 | 31.4% | 17.1 µM | 17.1 µM | 62.4% |  |  |  |  |  |  |  | 
7 | CN(C)c1ccc([Se][Se]c2ccc(N(C)C)cc2)cc1 |  | 77.6% | 29 |  | > 65 | 51.5% | > 50 µM | > 25 µM | 67.7% | 100% |  | 23% |  | 5.61 ×10⁻⁶ cm/s |  |  | 
8 | N#Cc1ccc(C[Se][Se]Cc2ccc(C#N)cc2)cc1 |  | 32.8% |  |  |  | 10.9% |  |  | 21.9% |  |  |  |  |  |  |  | 
9 | O=[N+]([O-])c1ccccc1C[Se][Se]Cc1ccccc1[N+](=O)[O-] | 0.29 µM | 77.2% | 8 | 12.5 µM | 9 | 50% | 2.62 µM | 2.42 µM | 58.9% |  | 2.8 |  | 9.8 |  |  |  | 
10 | N#C[Se]Cc1ccc([N+](=O)[O-])cc1 | 0.68 µM | 98% | 25 | 4.3 µM | 10 | 82.3% | 6.86 µM | 16.8 µM | 95% |  |  |  |  |  |  |  | 
11 | c1ccc(C[Se][Se]Cc2ccccc2)cc1 [BISBENZYLDISELENIDE] | 0.63 µM | 60.4% | 51 |  | 41 | 33.2% | 26.1 µM | 32.2 µM | 43.6% | 100% |  | 24% |  | 5.83 ×10⁻⁶ cm/s |  |  | 
12 | N#C[Se]Cc1ccccc1 [BENZYLSELENOCYANATE] | 2.58 µM | 99.4% | 10 | 7.95 µM | 4 | 46.5% | 10.7 µM | 25 µM | 64.1% |  |  |  |  |  |  |  | 
13 | CSc1ccc(C[Se][Se]Cc2ccc(SC)cc2)cc1 |  | 17.5% |  |  |  |  |  |  |  |  |  |  |  |  |  | inactive | inactive
14 | CCCCCCCCCCCCCCCCOP(=O)([O-])OCC[N+](C)(C)C [MILTEFOSINE] | 2.84 µM |  | 7 | 15 µM | 17 |  | 33.4 µM | 18.5 µM |  | 99% |  |  |  | 2.17 ×10⁻⁶ cm/s |  |  | 
15 | c1ccc2cc(C[Se][Se]Cc3ccc4ccccc4c3)ccc2c1 |  |  |  |  |  |  |  |  |  |  |  |  |  |  | inactive |  | 
16 | O=[N+]([O-])c1ccc(CC[Se][Se]CCc2ccc([N+](=O)[O-])cc2)cc1 |  | 28.4% |  |  |  | 1.2% |  |  | 3.2% |  |  |  |  |  |  |  | 
17 | N#Cc1cccc(C[Se][Se]Cc2cccc(C#N)c2)c1 |  | 44.3% |  |  |  | 22.6% |  |  | 35.4% |  |  |  |  |  |  |  | 
